In ChEMBL document CHEMBL3227935, “Mapping the dopamine receptor. 2. Features derived from modifications in the rings A/B region of the neuroleptic butaclamol” (J Med Chem, 1979):
Activity calls are given as the source filed them. The calls are words filed in the database; no cut-off is given here.

Experiments:
Rattus norvegicus [1] = assay: Neuroleptic activity in ip dosed Sprague-Dawley rat assessed as failure in active avoidance response measured within 30 mins; assay type: functional; conditions: 0.5 h
Method in brief: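 Male rats (250-400 g) trained in a three-chamber discrimination box to move to a lighted exit within 10 s or receive shock. Before dosing, a two-trial control session in groups of six or more. Graded ip doses, then ten trials 30 min later. Mean failures to leave before shock are taken as percent of trials. ED50 gives 50% failure, by Litchfield-Wilcoxon.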

Mus musculus = species: Mus musculus; assay: Induction of taming effect in Swiss albino mouse assessed as reduction of isolation-induced fighting behavior measured after 0.5 to 3 hrs; assay type: functional
Method in brief: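 Male albino mice (14-16 g) isolated 4-5 weeks, then paired in one cage for 5 min. A morning control session confirmed maximal fighting in both members of each pair. Compounds given ip, with retesting at 30 min and 3 h. All-or-none read-out: effective if no fighting occurred in the 5-min observation. ED50 (mg/kg, ip) is the dose abolishing fighting in 50% of pairs, by Litchfield-Wilcoxon.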

Rattus norvegicus [2] = assay: Neuroleptic activity in ip dosed Sprague-Dawley rat assessed as protection against epinephrin bitartrate-induced mortality measured over 24 hrs; assay type: functional
Method in brief: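 Groups of six or more male Sprague–Dawley rats (220–250 g) received graded ip doses. Epinephrine bitartrate, 0.25 mg/kg iv, lethal to untreated rats, was injected 1 h later. Deaths were counted over 24 h. Protective ED50 (mg/kg, ip) is the dose that saved 50% of rats, calculated by Litchfield–Wilcoxon.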

Rattus norvegicus [3] = assay: Induction of catalepsy in Sprague-Dawley rat at 5 mg/kg, ip measured after 1 to 24 hrs relative to control; assay type: organism-based; design: dose 5 mg/kg, route intraperitoneal; conditions: in vivo
Method in brief: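 Male rats (160-180 g), groups of six, given 5 mg/kg ip. Catalepsy scored at 1, 2, 4, 6 and 24 h using stages III and IV of Wirth et al. The highest mean cataleptic score is expressed as percent of the maximum attainable score.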

Rattus norvegicus [4] = assay: Neuroleptic activity in ip dosed Sprague-Dawley rat assessed as inhibition of d-amphetamine sulfate-induced stereotyped behavior measured every 15 mins for 4 hrs; assay type: functional; conditions: read-out: MED
Method in brief: (§1)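 Male rats (160-180 g), groups of four or more, given d-amphetamine 10 mg/kg ip, then graded ip doses of compound or vehicle 15 min later (highest 20 mg/kg). Behavior scored every 15 min over 4 h: 0 normal, 1 excited, 2 stereotyped. MED is the lowest dose antagonizing all amphetamine effects for the whole period.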

[5] = Dissociation constant, pKa of the compound; assay type: physicochemical
Rattus norvegicus [6] = assay: Neuroleptic activity in Sprague-Dawley rat assessed as inhibition of d-amphetamine sulfate-induced stereotyped behavior at 20 mg/kg, ip measured every 15 mins for 4 hrs; assay type: functional, organism-based; design: dose 20 mg/kg; method in brief: as §1

| SMILES | ED50 (Rattus norvegicus [1]) | ED50 (Mus musculus) | ED50 (Rattus norvegicus [2]) | %max (Rattus norvegicus [3]) | minimal effective dose (Rattus norvegicus [4]) | pKa [5] | inhibition (Rattus norvegicus [6]) |
| --- | --- | --- | --- | --- | --- | --- | --- |
| CC(C)(C)[C@@]1(O)CCN2C[C@@H]3c4ccccc4CCc4cccc(c43)[C@H]2C1 | 0.64 mg/kg | 1.9 mg/kg | 15 mg/kg | 60% | 0.62 mg/kg | 5.9 | – |
| CC(C)(C)C1(O)CCN2C[C@H]3Cc4ccccc4Cc4cccc(c43)C2C1 (stereo not given in full) | – | – | – | – | – | – | inactive |
| CC(C)(C)C1(O)CCN2C[C@H]3Cc4ccccc4Cc4cccc(c43)[C@@H]2C1 (relative stereo) | 1 mg/kg | 2 mg/kg | 10 mg/kg | 45% | 0.62 mg/kg | – | – |
| CC(C)(C)C1(O)CCN2C[C@H]3CCc4ccccc4-c4cccc(c43)[C@@H]2C1 (relative stereo) | – | – | – | – | – | – | inactive |
| CC(C)(C)C1(O)CCN2C[C@H]3CCc4ccccc4-c4cccc(c43)[C@H]2C1 (relative stereo) | – | – | – | – | – | – | inactive |
| CC(C)(C)C1(O)CCN2C[C@H]3Cc4ccccc4Cc4cccc(c43)[C@H]2C1 (relative stereo) | – | – | – | – | – | – | inactive |
